Calls of active or inactive are those of the source. The rule behind the calls is not given here.
Columns and labels:
Type in all cases: cell-based
[1] = target: T1, Neuronal acetylcholine receptor; alpha4/beta2 (Homo sapiens, UniProt P17787+P43681); assay: Agonist activity at human AChR alpha4beta2 transfected in human HEK293 cells assessed as increase in calcium influx incubated for 1 hr by fluo-4 dye based assay
[2] = target: T2, Neuronal acetylcholine receptor subunit alpha-7 (Homo sapiens, UniProt P36544); assay: Agonist activity at human AChR alpha7 transfected in rat GH3 cells assessed as increase in calcium influx incubated for 1 hr by fluo-4 dye based assay
[3] = target: T1, Neuronal acetylcholine receptor; alpha4/beta2; assay: Antagonist activity at human AChR alpha4beta2 transfected in human HEK293 cells assessed as decrease in epibatidine-induced calcium influx incubated for 1 hr by fluo-4 dye based assay
In short: (§1)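 HEK293-hα3β4 or HEK293-hα4β2 cells were seeded 72 h ahead, kept in HBSS/1% FBS (pH 7.4) 16–24 h, and loaded with Fluo-4 plus 2.5 mM probenecid for 1 h at 37 °C. After washing, cells were pretreated 5 min with alkaloid at varied concentrations. 0.1 μM (±)-epibatidine was then added while fluorescence (488/510 nm) was recorded for 78 s. Responses were normalized to the maximal epibatidine response, mean ± SD (n = 3). IC50 and nH came from concentration–response curves.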

[4] = target: T2, Neuronal acetylcholine receptor subunit alpha-7; assay: Antagonist activity at human AChR alpha7 transfected in rat GH3 cells assessed as decrease in epibatidine-induced calcium influx incubated for 1 hr by fluo-4 dye based assay
In short: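 GH3-hα7 cells were seeded 72 h ahead, kept in HBSS/1% FBS (pH 7.4) 16–24 h, and loaded with Fluo-4 plus 2.5 mM probenecid for 1 h at 37 °C. After washing, cells were pretreated 5 min with varied alkaloid concentrations. 1.0 μM (±)-epibatidine was then added while fluorescence (488/510 nm) was recorded for 78 s. Data were normalized to the maximal epibatidine response, mean ± SD (n = 3). IC50 and nH were fitted.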

[5] = target: T3, Neuronal acetylcholine receptor; alpha3/beta4 (Homo sapiens, UniProt P30926+P32297); assay: Antagonist activity at human AChR alpha3beta4 transfected in human HEK293 cells assessed as decrease in epibatidine-induced calcium influx incubated for 1 hr by fluo-4 dye based assay
[6] = organism: Homo sapiens; assay: Selectivity index, ratio of IC50 for human AChR alpha4beta2 transfected in human HEK293 cells to IC50 for human AChR alpha3beta4 transfected in human HEK293 cells
[7] = organism: Homo sapiens; assay: Selectivity index, ratio of IC50 for human AChR alpha7 transfected in rat GH3 cells to IC50 for human AChR alpha3beta4 transfected in human HEK293 cells
[8] = target: T1, Neuronal acetylcholine receptor; alpha4/beta2; assay: Antagonist activity at human AChR alpha4beta2 transfected in human HEK293 cells assessed as decrease in epibatidine-induced calcium influx at 10 to 100 uM incubated for 1 hr by fluo-4 dye based assay relative to control; in short: as §1
[9] = target: T2, Neuronal acetylcholine receptor subunit alpha-7; assay: Antagonist activity at human AChR alpha7 transfected in […] cells assessed as decrease in epibatidine-induced calcium influx at 10 to 100 uM incubated for 1 hr by fluo-4 dye based assay relative to control
[10] = target: T3, Neuronal acetylcholine receptor; alpha3/beta4; assay: Antagonist activity at human AChR alpha3beta4 transfected in human HEK293 cells assessed as decrease in epibatidine-induced calcium influx at 100 uM incubated for 1 hr by fluo-4 dye based assay relative to control; in short: as §1

T1 sequence (P17787 whole entry): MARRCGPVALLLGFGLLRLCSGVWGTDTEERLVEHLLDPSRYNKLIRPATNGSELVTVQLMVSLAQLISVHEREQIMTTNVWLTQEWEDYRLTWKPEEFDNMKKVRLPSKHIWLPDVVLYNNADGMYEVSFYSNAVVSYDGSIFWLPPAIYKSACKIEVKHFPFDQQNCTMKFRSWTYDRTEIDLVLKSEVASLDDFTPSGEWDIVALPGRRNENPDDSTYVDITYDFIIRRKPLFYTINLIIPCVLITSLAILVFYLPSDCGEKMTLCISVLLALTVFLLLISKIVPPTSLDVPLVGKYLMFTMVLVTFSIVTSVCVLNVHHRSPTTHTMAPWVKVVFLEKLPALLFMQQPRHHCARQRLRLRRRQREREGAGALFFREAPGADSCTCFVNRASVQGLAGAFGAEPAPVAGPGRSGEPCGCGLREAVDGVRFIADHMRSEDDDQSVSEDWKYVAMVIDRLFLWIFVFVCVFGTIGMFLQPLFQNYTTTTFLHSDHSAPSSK
T1 sequence (P43681 whole entry): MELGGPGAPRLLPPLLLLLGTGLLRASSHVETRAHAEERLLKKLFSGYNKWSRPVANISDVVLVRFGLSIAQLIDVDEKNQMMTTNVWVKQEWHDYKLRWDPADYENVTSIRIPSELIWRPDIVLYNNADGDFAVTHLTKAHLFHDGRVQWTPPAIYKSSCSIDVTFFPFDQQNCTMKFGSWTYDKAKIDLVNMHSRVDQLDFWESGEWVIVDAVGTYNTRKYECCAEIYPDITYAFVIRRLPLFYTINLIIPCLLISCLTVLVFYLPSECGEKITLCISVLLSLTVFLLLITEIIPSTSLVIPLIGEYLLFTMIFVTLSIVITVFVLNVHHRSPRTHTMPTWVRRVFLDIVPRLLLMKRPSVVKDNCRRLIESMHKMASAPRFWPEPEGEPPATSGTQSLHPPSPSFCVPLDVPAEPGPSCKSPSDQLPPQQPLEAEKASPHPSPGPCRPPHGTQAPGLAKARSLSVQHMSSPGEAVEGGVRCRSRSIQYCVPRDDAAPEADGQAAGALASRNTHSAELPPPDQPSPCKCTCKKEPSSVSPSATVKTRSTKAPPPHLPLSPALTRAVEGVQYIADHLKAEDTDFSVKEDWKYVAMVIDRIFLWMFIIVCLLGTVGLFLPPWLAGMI
T2 sequence (P36544 whole entry): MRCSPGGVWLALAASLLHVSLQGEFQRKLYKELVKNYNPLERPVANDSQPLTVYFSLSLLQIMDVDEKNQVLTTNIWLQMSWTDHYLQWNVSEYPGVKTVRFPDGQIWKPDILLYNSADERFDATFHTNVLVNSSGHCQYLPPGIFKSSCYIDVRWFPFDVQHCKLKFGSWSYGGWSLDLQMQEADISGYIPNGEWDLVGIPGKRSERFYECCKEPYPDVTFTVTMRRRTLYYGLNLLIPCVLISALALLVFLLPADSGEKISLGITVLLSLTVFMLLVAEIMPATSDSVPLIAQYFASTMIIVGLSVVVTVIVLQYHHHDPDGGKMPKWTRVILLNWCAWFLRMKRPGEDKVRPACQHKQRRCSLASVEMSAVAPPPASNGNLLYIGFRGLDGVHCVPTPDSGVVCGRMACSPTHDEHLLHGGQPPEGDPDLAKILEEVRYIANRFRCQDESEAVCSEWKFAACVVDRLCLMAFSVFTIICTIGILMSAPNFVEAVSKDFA
T3 sequence (P30926 whole entry): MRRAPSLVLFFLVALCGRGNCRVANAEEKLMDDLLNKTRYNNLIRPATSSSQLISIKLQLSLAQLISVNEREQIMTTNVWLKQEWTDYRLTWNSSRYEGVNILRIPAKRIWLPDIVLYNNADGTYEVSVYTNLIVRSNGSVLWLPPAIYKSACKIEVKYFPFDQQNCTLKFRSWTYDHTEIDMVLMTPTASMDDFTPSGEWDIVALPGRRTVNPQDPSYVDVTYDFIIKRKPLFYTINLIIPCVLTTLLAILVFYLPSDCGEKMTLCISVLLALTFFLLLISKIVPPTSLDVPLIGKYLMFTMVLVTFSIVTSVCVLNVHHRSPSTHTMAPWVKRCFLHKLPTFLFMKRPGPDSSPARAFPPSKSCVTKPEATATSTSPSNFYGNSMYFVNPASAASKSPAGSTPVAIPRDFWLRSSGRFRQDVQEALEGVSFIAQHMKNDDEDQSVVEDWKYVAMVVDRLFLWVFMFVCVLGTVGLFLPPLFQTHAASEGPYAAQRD
T3 sequence (P32297 whole entry): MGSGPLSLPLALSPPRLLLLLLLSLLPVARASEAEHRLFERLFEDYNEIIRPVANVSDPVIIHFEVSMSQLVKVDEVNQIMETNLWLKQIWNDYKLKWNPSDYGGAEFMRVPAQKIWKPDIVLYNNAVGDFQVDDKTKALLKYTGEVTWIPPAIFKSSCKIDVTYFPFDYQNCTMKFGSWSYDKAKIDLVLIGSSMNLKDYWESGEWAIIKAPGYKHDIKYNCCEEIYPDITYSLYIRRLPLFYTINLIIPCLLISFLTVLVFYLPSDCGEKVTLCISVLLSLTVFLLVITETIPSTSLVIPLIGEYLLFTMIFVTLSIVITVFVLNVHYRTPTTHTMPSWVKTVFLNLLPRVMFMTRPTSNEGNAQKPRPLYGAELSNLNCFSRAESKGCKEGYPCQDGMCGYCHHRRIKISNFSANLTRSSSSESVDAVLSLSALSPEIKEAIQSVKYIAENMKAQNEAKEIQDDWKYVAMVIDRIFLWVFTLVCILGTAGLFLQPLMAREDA

Structure (SMILES): Clc1ccc(C2C[C@@H]3CC[C@H]2N3)cn1 (mixture of isomers)
- Activity [1]: Active
- Activity [2]: Active

Structure (SMILES): CC1=CC[C@@H]2C[C@H]1[C@@H](c1ccnc3ccccc13)NC2(C)C
- Activity [1]: inactive
- Activity [2]: inactive
- IC50 [3]: 6.7 µM
- IC50 ([4]; read-out: IC50): 45.3 µM

Structure (SMILES): CC1(C)N[C@@H]2Cc3c([nH]c4ccccc34)[C@]3(C)CC[C@H]1C[C@H]23
- Activity [1]: inactive
- Activity [2]: inactive
- IC50 [5]: 0.4 µM
- IC50 [3]: 3.4 µM
- IC50 ([4]; read-out: IC50): 27 µM
- Ratio IC50 [6]: 8.4
- Ratio IC50 [7]: 67.5
- inhibition [8]: 100%
- inhibition [9]: 100%

Structure (SMILES): CC1(C)[C@@H]2C[C@@H]3[C@H]4C[C@@]5(Nc6ccccc6[C@@H]5N41)[C@]3(C)CC2=O
- Activity [1]: inactive
- Activity [2]: inactive
- IC50 [5]: 167 µM
- IC50 [3]: 145 µM
- IC50 ([4]; gh3): Not Active
- inhibition [10]: 40%
- inhibition [8]: inactive
- inhibition [9]: inactive
